According to PubChem BioAssay AID504382 (The Scripps Research Institute Molecular Screening Center, 2011):
Hit rate of the full screen: of about 2,500 compounds, about 460 (18%) were called active.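 The calls were made as follows: active = mean activation above a cutoff of low control average plus 3 SD from the earlier screen (cut at about 12% in these data); inactive = the rest.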 Only a sample is shown.

experiment: compound fluorescence interference without thin filaments, confirmation, artefact control for cardiac RTF calcium sensitizer project, biochemical (AID 504382); conditions: IANBD fluorescence interference counterscreen, buffer, EC20 Ca2+; at 7.2 µM; active compounds read high; scaled: EC20 calcium 0, EC100 calcium 100
How it was run: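 Also added: EC20 calcium, 0.472 mM; dosing: single nominal 7.2 µM compound dose, 0.7% DMSO final; timing: 15 min, 25 °C; detection: fluorescence intensity, excitation 480 nm, emission 540 nm; replicates: each compound tested in triplicate wells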

Row | SMILES | fluorescence artifact activation
1 | Brc1ccc(C2=CC(c3cccs3)n3ncnc3N2)cc1 (stereo not drawn) | 0.13% (inactive)
2 | CCCN(CCC)CC(O)Cn1cc(/C=C/C(=O)c2cccs2)c2ccccc21 (stereo not drawn) | 0.1% (inactive)
3 | COc1ccc(C(=O)c2sc3nc(C)cc(-c4cccs4)c3c2N)cc1 | 6.39% (inactive)
4 | Cc1ccc(C(=O)N/C(=C/c2ccc(-c3ccc([N+](=O)[O-])cc3)o2)C(=O)NCCCN(C)C)cc1 | 0.29% (inactive)
5 | O=C(c1cc(-c2cccs2)nn1-c1ccccc1)N1CCN(S(=O)(=O)c2ccccc2)CC1 | 2.28% (inactive)
6 | CN(Cc1ccccc1)C(=O)c1ccc(NC(=O)Cc2ccc(NC(=O)C3CCCN(S(=O)(=O)c4cccc([N+](=O)[O-])c4)C3)cc2)cc1 (stereo not drawn) | 0.65% (inactive)
7 | Cc1c2ccccc2nc2c(F)c(NCCO)c(F)c(F)c12 | 42.9% (active)
8 | O=C(Nc1ccc(S(=O)(=O)Nc2ncccn2)cc1)C1CC(=O)N(c2ccccc2)C1 (stereo not drawn) | -0.09% (inactive)
9 | CC(C)(C)NC(=O)NC(=O)Cn1ccsc1=N | 40% (active)
10 | CN(C)c1ccc(/C=C/C(=O)c2ccccc2O)cc1 | 0% (inactive)
11 | CCCc1cc(=O)[nH]c(SCC)n1 | 0.11% (inactive)
12 | Cc1c(C=O)c2ccccn2c1C(=O)c1cccs1 | 3.43% (inactive)
13 | COc1cc(C2C=C(c3cccs3)Nc3ncnn32)cc(OC)c1OC (stereo not drawn) | 0.2% (inactive)
14 | COc1ccc(NC(=O)Nc2cccnc2)c(OC)c1 | 0.16% (inactive)
15 | CC[n+]1c(/C=C/C=C/N(C(C)=O)c2ccccc2)sc2ccccc21 | 49.8% (active)
16 | O=C(NCc1ccccc1)c1ccc(N2CCC3(CC2)CC(c2ccccc2)=NO3)c([N+](=O)[O-])c1 | -0.07% (inactive)
17 | N#Cc1ccc(CSc2nnc(-c3cnccn3)o2)cc1 | 45.1% (active)
18 | COC(=O)CCC(=O)OC1(C)C(=O)C2=CN(Cc3ccc(OC)cc3)C(c3ccc(OC)cc3)=CC2=C(Br)C1=O (stereo not drawn) | -0.01% (inactive)
19 | Cc1nn(C)c(NC(=O)c2ccccc2Cl)c1Cl | 18.7% (active)
20 | CC(=O)Nc1ccc(NC(=O)C(C)OC(=O)/C(C#N)=C/c2ccc(N(C)C)cc2)cc1 (stereo not drawn) | 2.64% (inactive)
21 | O=C1Nc2ccccc2/C1=C/c1cnc(-c2ccccc2)[nH]1 | 36.5% (active)
22 | CC(=O)N1CCc2c(sc(NC(=O)C3CCCN3S(=O)(=O)c3cccs3)c2C(N)=O)C1 (stereo not drawn) | 9.49% (inactive)
23 | CCCCOC(=O)Nc1nnc(C(C)C)s1 | 148% (active)
24 | N#CCC(=O)N/N=C/c1ccc(N2N=C(c3ccccc3)CC2c2ccccc2)cc1 (stereo not drawn) | -0.02% (inactive)
25 | O=C1c2cccc3c(N4CCCCC4)ccc(c23)C(=O)N1CCO | 42.3% (active)
26 | CC(=O)NC(Cc1ccc(F)c(F)c1)C(=O)NC1CCN(S(=O)(=O)c2ccc(C)cc2)CC1 (stereo not drawn) | -0.07% (inactive)

Row | SMILES | fluorescence artifact activation
27 | CN1C(=O)/C(=C\c2ccc(N(C)C)cc2)OC1=S | 57.7% (active)
28 | Cc1ccc(C(=O)/C=C/c2cn(CC(O)CN3CCOCC3)c3ccccc23)cc1 (stereo not drawn) | 0.01% (inactive)
29 | Brc1ccc(C2=CC(c3ccco3)n3ncnc3N2)cc1 (stereo not drawn) | 0.04% (inactive)
30 | CCN(CC)c1ccc(C=C2SC(=S)NC2=O)cc1 | 19.1% (active)
31 | O=C(Cc1cccs1)N1CCN(S(=O)(=O)c2cc(Cl)ccc2Cl)CC1 | 1.88% (inactive)
32 | Cc1ccc(N=C2NC(=O)/C(=C/c3cn(C)c4ccccc34)S2)cc1C | 0% (inactive)
33 | CC1CC(C)CN(C(=O)Cn2c(-c3nonc3N)nc3ccccc32)C1 (stereo not drawn) | 0.07% (inactive)
34 | COc1cc(/C=C2\SC(=O)NC2=O)ccc1Oc1ccc([N+](=O)[O-])cn1 | 25% (active)
35 | Cc1ccnc(N2C(=O)c3cccc4c([N+](=O)[O-])ccc(c34)C2=O)c1 | 3.75% (inactive)
36 | CC(=O)Nc1ccc(S(=O)(=O)NCCC(=O)OCC(=O)c2cc(C)ccc2C)cc1 | 0.05% (inactive)
37 | Cc1cc2c(cc1S(=O)(=O)CCC(=O)NCCc1ccccc1)OCC(=O)N2 | 11.3% (inactive)
38 | C(=Cc1c[nH]c2ccccc12)c1nccc2ccccc12 | 1.55% (inactive)
39 | O=C1c2ccsc2SCCN1Cc1ccc(F)cc1 | 7.58% (inactive)
40 | CCN(CC)c1nc2ccccc2nc1C(C#N)C(=O)NCCc1ccccc1 (stereo not drawn) | 164% (active)
41 | COc1ccc(-n2nc3c(N4CCC(C(=O)NCc5ccco5)CC4)nnc(C)c3c2C)cc1 | 0.15% (inactive)
42 | COc1ccc(C2C(C(=O)c3cccs3)=C(O)C(=O)N2c2nnc(C)s2)cc1OC (stereo not drawn) | 0.77% (inactive)
43 | CCN1C(=S)N[C@@H](CCc2ccccc2)[C@H](C(=O)OC)[C@H]1C | 20.1% (active)
44 | COC1C/C(=N\O)C2OC(c3ccccc3)OCC2O1 (stereo not drawn) | 0.43% (inactive)
45 | Cc1ccccc1N=Cc1cc2c(cc1O)OC(N)=C(C#N)C2c1ccccc1 (stereo not drawn) | 0.04% (inactive)
46 | O=C(O)c1ccc2c(c1)S(=O)(=O)c1ccccc1C2=O | 0.03% (inactive)
47 | O=C(NC1CCCCC1)c1cccc2c1C(=O)c1ccc(N3CCCC3)cc1S2(=O)=O | 23.8% (active)
48 | Cc1ccc2nc3nc(NCC4CCCO4)c(C(=O)NC4CCCC4)cc3c(=O)n2c1 (stereo not drawn) | 0.12% (inactive)
49 | CCOC(=O)/C(=C/C=C1\Sc2cc(OCC)c(OCC)cc2N1CC)C(C)=O | 5.45% (inactive)
50 | COC(=O)Cn1c(C)c(/C=C/c2cc[n+](C)cc2)c2ccccc21 | 0.1% (inactive)
51 | Cc1cc(Br)c2c(c1)C(O)(N1CCCCC1C)C(=O)N2 (stereo not drawn) | 1.99% (inactive)
52 | CCOc1cc(/C=C2\NC(=O)NC2=O)cc([N+](=O)[O-])c1O | 0.01% (inactive)

Row | SMILES | fluorescence artifact activation
53 | COCCCn1c(=O)/c(=C\c2ccccc2OC(C)C)s/c1=C(/C#N)C(=O)Nc1ccc(C(=O)O)cc1 | 0.05% (inactive)
54 | Cc1cc(/C=C2\SC(=S)N(Cc3ccco3)C2=O)c(C)n1-c1ccccc1 | 3.1% (inactive)
55 | CCCN1C(=O)/C(=C/C=C2\N(CC)c3ccccc3C2(C)C)SC1=S | 0.48% (inactive)
56 | O=C(Cc1c(F)cccc1Cl)Nc1nccs1 | 0.01% (inactive)
57 | CN(C)c1ccc(/C=C2\SC(=O)N(CC(O)Cn3c4ccccc4c4ccccc43)C2=O)cc1 (stereo not drawn) | 5.59% (inactive)
58 | COc1ccc(NC(=O)CCN2CCCC2)c(OC)c1 | 27.4% (active)
59 | COc1cc2c3nnc(-c4ccc(F)cc4)c-3cn(Cc3ccc(C)cc3)c2cc1OC | 0.37% (inactive)
60 | CN(C)c1ccc(/C=C(\C#N)C(=O)c2ccccc2)cc1 | 0.22% (inactive)
61 | COc1cccc(OCCCn2cc(/C=C3/C(=N)N4C=C(C)SC4=NC3=O)c3ccccc32)c1 | 0.05% (inactive)
62 | Cc1cc(Cl)ccc1OCC(=O)Nc1nc(-c2cccs2)cs1 | 0.04% (inactive)
63 | O=c1cc(-c2ccccc2)oc2ccc(Br)cc12 | 0.06% (inactive)
64 | O=C(O)CCC(=O)NNC(=O)c1ccc(-c2ccccc2)cc1 | 49% (active)
65 | Nc1nc2ccccc2n1CCOc1ccc(Br)cc1 | 0.41% (inactive)
66 | CCCCc1ccc(NC(=O)N2CCNC(=O)C2CC(=O)Nc2ccsc2C(=O)OC)cc1 (stereo not drawn) | -0.11% (inactive)
67 | COc1ccc(Cl)cc1NC(=O)CN(C)C(=O)COc1ccccc1F | 0.35% (inactive)
68 | CCOc1ccc2cc(/C=C/C(=O)c3ccco3)c(Cl)nc2c1 | 0.34% (inactive)
69 | CCCCn1c(N)c(N(CC(C)C)C(=O)Cc2ccc(S(=O)(=O)N3CCOCC3)s2)c(=O)[nH]c1=O | 3.01% (inactive)
70 | COc1ccc(-[n+]2c(C)cc(/C=C3\Sc4ccccc4N3C)cc2C)cc1 | 50.7% (active)
71 | COc1ccc(NC(=O)Cc2ccccc2)cn1 | 0.04% (inactive)
72 | COc1ccc(CCNc2cc(C)[nH]c(=O)c2)cc1OC | 0.6% (inactive)
73 | Cn1c(NC(=O)C[n+]2cc(-c3ccc(Cl)cc3)n3c2CCC3)cc(=O)n(C)c1=O | 1.86% (inactive)
74 | Cc1cc(C)c2c(=O)n(-c3ccccc3)[nH]c2n1 | 0.96% (inactive)
75 | COC(=O)c1cc2c(cc1NC(=O)CSCCc1ccccn1)OCO2 | 0.01% (inactive)
76 | O=C(OCCN1CCCCC1)c1ccccc1Br | -0.03% (inactive)
77 | CCOC(=O)C1=C(C)N(CCCCCC(=O)O)C(=O)NC1c1ccccc1Cl (stereo not drawn) | 0.06% (inactive)
78 | Cn1cc(/C=C/c2cc[n+](C)cc2)c2cc(Cl)ccc21 | 0.1% (inactive)
